Laboratory results: ChEMBL document CHEMBL5724801, “EUbOPEN Chemogenomics Library - Multiplex” (2024)
Values joined by “and” are separate entries in the source; they are usually repeats but may differ in a detail not shown here. Identical values can stand only once.

Tested on: Fibroblast
Assay: Multiplex assay against human fibroblast
Type: toxicity, cell-based
In short: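 Hoechst33342, BioTracker Green Microtubule Cytoskeleton Dye, MitoTracker Red and Annexin V Alexa Fluor 680 were added to live cells at seeding, and imaging on a CQ1 microscope at 37°C and 5% CO2 followed compound addition. Gating by CellPathfinder machine learning separated cells into Hoechst high-intensity objects or normal cells, then normal cells into healthy, pyknosed or fragmented nuclei, then pyknosed cells into mitotic or apoptotic. Per cents of healthy-nucleus cells are reported for the tubulin, mitochondrial-mass and membrane-permeability phenotypes.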

[1] = 12 h, 1 µM, compound concentration 1 uM
[2] = 12 h, 10 µM, compound concentration 10 uM
[3] = 24 h, 1 µM, compound concentration 1 uM
[4] = 24 h, 10 µM, compound concentration 10 uM
[5] = 48 h, 1 µM, compound concentration 1 uM
[6] = 48 h, 10 µM, compound concentration 10 uM

CCOc1c2c(c(OCC)c3ncccc13)CN(c1ccc(CS(=O)(=O)NC(=O)Cc3ccccc3OC)cc1C)C2=O
Population Apoptotic (%) [1]: 44% and 38% | Population Fragmented Nuclei (%) [1]: 15% and 37% | Population Healthy Nuclei (%) [1]: 68% and 42% | Population Hoechst High Intensity Objects (%) [1]: 0% and 4% | Population Membrane Permeable-Phenotype (%) [1]: 1% and 8% | Population Mitochondria Different-Phenotype (%) [1]: 3% and 2% | Population Mitotic Cells (%) [1]: 55% and 61% | Population Normal (%) [1]: 99% and 95% | Population Pyknosed Nuclei (%) [1]: 15% and 19% | Population Tubulin-Different-Phenotype (%) [1]: 23% and 62% | Total Cell Count [1]: 120 and 111 | Population Apoptotic (%) [2]: 35% and 21% | Population Fragmented Nuclei (%) [2]: 15% and 19% | Population Healthy Nuclei (%) [2]: 63% and 50% | Population Hoechst High Intensity Objects (%) [2]: 1% and 3% | Population Membrane Permeable-Phenotype (%) [2]: 1% and 7% | Population Mitochondria Different-Phenotype (%) [2]: 6% and 8% | Population Mitotic Cells (%) [2]: 64% and 78% | Population Normal (%) [2]: 98% and 96% | Population Pyknosed Nuclei (%) [2]: 21% and 29% | Population Tubulin-Different-Phenotype (%) [2]: 27% and 54% | Total Cell Count [2]: 161 and 146 | Population Apoptotic (%) [3]: 56% and 46% | Population Fragmented Nuclei (%) [3]: 13% and 37% | Population Healthy Nuclei (%) [3]: 67% and 32% | Population Hoechst High Intensity Objects (%) [3]: 3% and 2% | Population Mitochondria Different-Phenotype (%) [3]: 3% | Population Mitotic Cells (%) [3]: 43% and 53% | Population Normal (%) [3]: 96% and 97% | Population Pyknosed Nuclei (%) [3]: 18% and 29% | Population Tubulin-Different-Phenotype (%) [3]: 23% and 69% | Total Cell Count [3]: 127 and 104 | Population Apoptotic (%) [4]: 42% | Population Fragmented Nuclei (%) [4]: 17% and 25% | Population Healthy Nuclei (%) [4]: 66% and 49% | Population Hoechst High Intensity Objects (%) [4]: 3% and 4% | Population Membrane Permeable-Phenotype (%) [4]: 1% and 5% | Population Mitochondria Different-Phenotype (%) [4]: 2% | Population Mitotic Cells (%) [4]: 57% | Population Normal (%) [4]: 96% and 95% | Population Pyknosed Nuclei (%) [4]: 15% and 25% | Population Tubulin-Different-Phenotype (%) [4]: 19% and 50% | Total Cell Count [4]: 171 and 142 | Population Apoptotic (%) [5]: 57% and 66% | Population Fragmented Nuclei (%) [5]: 18% and 47% | Population Healthy Nuclei (%) [5]: 66% and 40% | Population Hoechst High Intensity Objects (%) [5]: 3% and 5% | Population Membrane Permeable-Phenotype (%) [5]: 1% and 5% | Population Mitochondria Different-Phenotype (%) [5]: 3% and 7% | Population Mitotic Cells (%) [5]: 42% and 33% | Population Normal (%) [5]: 96% and 94% | Population Pyknosed Nuclei (%) [5]: 15% and 12% | Population Tubulin-Different-Phenotype (%) [5]: 26% and 72% | Total Cell Count [5]: 128 and 105 | Population Apoptotic (%) [6]: 71% and 29% | Population Fragmented Nuclei (%) [6]: 16% and 34% | Population Healthy Nuclei (%) [6]: 63% and 45% | Population Hoechst High Intensity Objects (%) [6]: 7% and 9% | Population Membrane Permeable-Phenotype (%) [6]: 1% and 7% | Population Mitochondria Different-Phenotype (%) [6]: 2% and 5% | Population Mitotic Cells (%) [6]: 28% and 70% | Population Normal (%) [6]: 92% and 90% | Population Pyknosed Nuclei (%) [6]: 20% | Population Tubulin-Different-Phenotype (%) [6]: 20% and 51% | Total Cell Count [6]: 171 and 131

COc1cc(/C=C(\C#N)C(=O)Nc2nnc(C(F)(F)F)s2)ccc1OCc1ccc(C(F)(F)F)cc1C(F)(F)F
Population Healthy Nuclei (%) [1]: 58.16% and 84.16% | Population Hoechst High Intensity Objects (%) [1]: 0% | Population Membrane Permeable-Phenotype (%) [1]: 2.63% and 2.94% | Population Mitochondria Different-Phenotype (%) [1]: 3.51% and 3.53% | Population Mitotic Cells (%) [1]: 97.5% and 65% | Population Normal (%) [1]: 100% | Population Pyknosed Nuclei (%) [1]: 20.41% and 9.9% | Population Tubulin-Different-Phenotype (%) [1]: 14.04% and 8.24% | Total Cell Count [1]: 196 and 202 | Population Apoptotic (%) [2]: 13.04% and 12.12% | Population Fragmented Nuclei (%) [2]: 7.14% and 5.21% | Population Healthy Nuclei (%) [2]: 67.58% and 79.15% | Population Hoechst High Intensity Objects (%) [2]: 0% | Population Membrane Permeable-Phenotype (%) [2]: 4.07% and 1.2% | Population Mitochondria Different-Phenotype (%) [2]: 8.13% and 4.79% | Population Mitotic Cells (%) [2]: 86.96% and 87.88% | Population Normal (%) [2]: 100% | Population Pyknosed Nuclei (%) [2]: 25.27% and 15.64% | Population Tubulin-Different-Phenotype (%) [2]: 7.32% and 18.56% | Total Cell Count [2]: 182 and 211 | Population Apoptotic (%) [3]: 9.09% and 25% | Population Fragmented Nuclei (%) [3]: 17.05% and 6.05% | Population Healthy Nuclei (%) [3]: 67.74% and 86.51% | Population Hoechst High Intensity Objects (%) [3]: 0% | Population Membrane Permeable-Phenotype (%) [3]: 5.44% and 3.23% | Population Mitochondria Different-Phenotype (%) [3]: 4.76% and 1.61% | Population Mitotic Cells (%) [3]: 90.91% and 75% | Population Normal (%) [3]: 100% | Population Pyknosed Nuclei (%) [3]: 15.21% and 7.44% | Population Tubulin-Different-Phenotype (%) [3]: 14.97% and 9.14% | Total Cell Count [3]: 217 and 215 | Population Apoptotic (%) [4]: 9.09% and 23.53% | Population Fragmented Nuclei (%) [4]: 4.46% and 6.64% | Population Healthy Nuclei (%) [4]: 79.21% and 85.31% | Population Hoechst High Intensity Objects (%) [4]: 0% | Population Membrane Permeable-Phenotype (%) [4]: 3.75% and 3.33% | Population Mitochondria Different-Phenotype (%) [4]: 7.5% and 5% | Population Mitotic Cells (%) [4]: 90.91% and 76.47% | Population Normal (%) [4]: 100% | Population Pyknosed Nuclei (%) [4]: 16.34% and 8.06% | Population Tubulin-Different-Phenotype (%) [4]: 10% and 18.89% | Total Cell Count [4]: 202 and 211 | Population Apoptotic (%) [5]: 33.33% and 37.5% | Population Fragmented Nuclei (%) [5]: 14.56% and 6.01% | Population Healthy Nuclei (%) [5]: 78.54% and 90.56% | Population Hoechst High Intensity Objects (%) [5]: 0% | Population Membrane Permeable-Phenotype (%) [5]: 2.93% and 0.95% | Population Mitochondria Different-Phenotype (%) [5]: 8.29% and 2.37% | Population Mitotic Cells (%) [5]: 66.67% and 62.5% | Population Normal (%) [5]: 100% | Population Pyknosed Nuclei (%) [5]: 6.9% and 3.43% | Population Tubulin-Different-Phenotype (%) [5]: 6.83% and 10.43% | Total Cell Count [5]: 261 and 233 | Population Fragmented Nuclei (%) [6]: 7.11% and 8.56% | Population Healthy Nuclei (%) [6]: 90.05% and 88.74% | Population Hoechst High Intensity Objects (%) [6]: 0% | Population Membrane Permeable-Phenotype (%) [6]: 1.05% and 2.03% | Population Mitochondria Different-Phenotype (%) [6]: 10.53% and 2.54% | Population Mitotic Cells (%) [6]: 100% and 50% | Population Normal (%) [6]: 100% | Population Pyknosed Nuclei (%) [6]: 2.84% and 2.7% | Total Cell Count [6]: 211 and 222
